The text below walks through data of EPA's CvTdb concentration-time database.

For series [1], the system named is Rat. The experiment in a line: concentration in brain after dosing. To be noted: 0.5 h; dosed: Fluorotelomer alcohol 8+2; 80 mg/kg; oral; Female; Harlan Sprague Dawley.
Series [2] deals with Rat. Description: concentration in liver after dosing. To be noted: 1 h; dosed: Fluorotelomer alcohol 8+2; 24 mg/kg; oral; Male; Harlan Sprague Dawley.
The subject of series [3] is Rat. The experiment in a line: concentration in kidney after dosing. To be noted: 0.5 h; dosed: Fluorotelomer alcohol 8+2; 80 mg/kg; oral; Female; Harlan Sprague Dawley.
The subject of series [4] is Rat. Description: concentration in plasma after dosing. To be noted: dosed: Fluorotelomer alcohol 8+2, 40 mg/kg, iv, Female, Harlan Sprague-Dawley.
Series [5] deals with Rat. Description: concentration in kidney after dosing. As to conditions: 0.5 h; dosed: Fluorotelomer alcohol 8+2; 80 mg/kg; oral; Female; Harlan Sprague Dawley. This is another data set of the same source.
Series [6] deals with Rat. The experiment in a line: concentration in plasma after dosing. As to conditions: 0.25 h; dosed: Wyeth-14643; 2.0 mg/kg; iv; Male; Sprague-Dawley.
In series [7] the test system is Rat. Description: concentration in plasma after dosing. To be noted: dosed: Wyeth-14643, 2.0 mg/kg, iv, Male, Sprague-Dawley.
Series [8] relates to Rat. Description: concentration in plasma after dosing. As to conditions: 40 min; dosed: Di-n-butyl phthalate; 20 mg/kg; iv; Male; Sprague-Dawley.
For series [9], the system named is Rat. Description: concentration in plasma after dosing. As to conditions: 40 min; dosed: Di-n-butyl phthalate; 20 mg/kg; iv; Male; Sprague-Dawley. This is another data set of the same source.
For series [10], the system named is Rat. The experiment in a line: concentration in plasma after dosing. As to conditions: 10 h; dosed: Di-n-butyl phthalate; 50 mg/kg; oral; Male; Sprague-Dawley.
The test system of series [11] is Rat. The experiment in a line: concentration in plasma after dosing. To be noted: 0.25 h; dosed: dichloroacetic acid; 10 mg/kg; oral; Male; Harlan Sprague Dawley.
Another series relates to human. The experiment in a line: concentration in plasma after dosing; negative times count back from the end of exposure. As to conditions: dosed: trichloroethylene, 100 ppm, inhalation, duration: 4 hr, person, during exposure. The essentials:
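Sampling and analytical methods are those of each source and frequently went unreported. The concentration-versus-time and amount-versus-time points were compiled from published in vivo toxicokinetic studies and two structured collections. Most were digitised from plot screenshots with WebPlotDigitizer, with others copied from tables, in the reported units.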

Series [12] concerns Rat. The experiment in a line: concentration in brain after dosing. To be noted: 24 h; dosed: Perfluorodecanoic acid; 10 mg/kg; oral; Male; Harlan Sprague Dawley.
Series [13] concerns Rat. The experiment in a line: concentration in plasma after dosing. To be noted: dosed: Perfluorodecanoic acid, 2 mg/kg, iv, Male, F344.
Series [14] relates to Rat. The experiment in a line: concentration in plasma after dosing. As to conditions: dosed: Perfluorodecanoic acid, 2 mg/kg, iv, Male, F344. This is another data set of the same source.
Series [15] has as its system Rat. The experiment in a line: concentration in liver after dosing. To be noted: 10 h; dosed: Thiodiglycolic Acid; 20 mg/kg; iv; Female; Harlan Sprague Dawley.
Series [16] concerns Rat. The experiment in a line: concentration in liver after dosing. As to conditions: 40 min; dosed: Thiodiglycolic Acid; 20 mg/kg; iv; Male; Harlan Sprague Dawley.
Series [17] has as its system Rat. Description: concentration in liver after dosing. To be noted: 10 min; dosed: Thiodiglycolic Acid; 20 mg/kg; iv; Male; F344.
In series [18] the test system is Rat. Description: concentration in heart after dosing. To be noted: 4 h; dosed: Thiodiglycolic Acid; 20 mg/kg; iv; Male; Harlan Sprague Dawley.
In series [19] the test system is Rat. The experiment in a line: concentration in heart after dosing. As to conditions: 3 h; dosed: Thiodiglycolic Acid; 20 mg/kg; iv; Female; Harlan Sprague Dawley.
Series [20] has as its system Rat. Description: concentration in plasma after dosing. To be noted: 4 h; dosed: Thiodiglycolic Acid; 20 mg/kg; iv; Female; Harlan Sprague Dawley.
Series [21] has as its system Rat. The experiment in a line: concentration in thymus after dosing. As to conditions: 10 min; dosed: Thiodiglycolic Acid; 20 mg/kg; iv; Male; F344.
Series [22] concerns Rat. The experiment in a line: concentration in plasma after dosing. To be noted: 20 min; dosed: Thiodiglycolic Acid; 20 mg/kg; iv; Female; F344.
Series [23] relates to Rat. The experiment in a line: concentration in plasma after dosing. As to conditions: 9 h; dosed: Primidone; 80 mg/kg; oral; Male; F344.
In series [24] the test system is Rat. Description: concentration in plasma after dosing. As to conditions: 1.5 h; dosed: Primidone; 30 mg/kg; oral; Female; F344.
The subject of series [25] is Rat. Description: concentration in plasma after dosing. As to conditions: 6 h; dosed: Primidone; 80 mg/kg; oral; Female; F344.
Series [26] has as its system Rat. The experiment in a line: concentration in plasma after dosing. As to conditions: 12 h; dosed: Primidone; 80 mg/kg; oral; Female; Harlan Sprague-Dawley.
Series [27] relates to Rat. Description: concentration in liver after dosing. As to conditions: 1 h; dosed: Bis 2-Chloroethoxy Methane; 20 mg/kg; iv; Male; F344.
The subject of series [28] is Rat. Description: concentration in heart after dosing. As to conditions: 2 h; dosed: Bis 2-Chloroethoxy Methane; 20 mg/kg; iv; Male; F344.
Series [29] concerns Rat. The experiment in a line: concentration in liver after dosing. To be noted: 20 min; dosed: Bis 2-Chloroethoxy Methane; 20 mg/kg; iv; Male; F344.
In series [30] the test system is Rat. Description: concentration in heart after dosing. As to conditions: 20 min; dosed: Bis 2-Chloroethoxy Methane; 20 mg/kg; iv; Male; F344.
Series [31] has as its system Rat. The experiment in a line: concentration in heart after dosing. As to conditions: 6 h; dosed: Bis 2-Chloroethoxy Methane; 20 mg/kg; iv; Female; F344.
The test system of series [32] is Rat. Description: concentration in thymus after dosing. To be noted: 4 h; dosed: Bis 2-Chloroethoxy Methane; 20 mg/kg; iv; Male; F344.
For series [33], the system named is Rat. Description: concentration in plasma after dosing. To be noted: 3 h; dosed: Bis 2-Chloroethoxy Methane; 20 mg/kg; iv; Male; F344.
The subject of series [34] is Rat. Description: concentration in thymus after dosing. As to conditions: 3 h; dosed: Bis 2-Chloroethoxy Methane; 20 mg/kg; iv; Male; F344.
The test system of series [35] is Rat. The experiment in a line: concentration in plasma after dosing. As to conditions: dosed: Bis 2-Chloroethoxy Methane, 40 mg/kg, iv, Male, Harlan Sprague Dawley.
Series [36] concerns Rat. Description: concentration in plasma after dosing. As to conditions: dosed: Bis 2-Chloroethoxy Methane, 40 mg/kg, iv, Male, Harlan Sprague Dawley. This is another data set of the same source.
For series [37], the system named is Rat. The experiment in a line: concentration in thymus after dosing. As to conditions: 6 h; dosed: Bis 2-Chloroethoxy Methane; 20 mg/kg; iv; Female; F344.

Molecule `OCCC(F)(F)C(F)(F)C(F)(F)C(F)(F)C(F)(F)C(F)(F)C(F)(F)C(F)(F)F` [Fluorotelomer alcohol 8+2] returned a concentration in brain in the series on Rat [1] of 2670 ng/g. For the same molecule, the concentration in liver in the series on Rat [2] worked out at 4650 ng/g. Also, the concentration in kidney stood at 3400 ng/g in the series on Rat [3] and 4140 ng/g with Rat [5]. For the same molecule, the concentration in plasma with Rat [4] (0.75 h) amounted to 4710 ng/mL; with Rat [4] (12 h), 55.5 ng/mL.

Consider `Cc1cccc(Nc2cc(Cl)nc(SCC(=O)O)n2)c1C`, for which the concentration in plasma with Rat [6] was 17.4 µg/mL; with Rat [7] (0.5 h), 5.2 µg/mL; in the series with Rat [7] (3 h), 0.338 µg/mL.

As to `CCCCOC(=O)c1ccccc1C(=O)O` [Mono-n-butyl phthalate], the concentration in plasma in the series on Rat [8] was 8.27 µg/mL; in the series with Rat [9], 5.35 µg/mL; in the series with Rat [10], 1.17 µg/mL.

For `O=C(O)C(Cl)Cl` [dichloroacetic acid], the concentration in plasma worked out at 0.72 µg/mL in the series with Rat [11], 5 ng/mL in the series with human (-1 h), 4 ng/mL with human (-2 h) and 5 ng/mL with human (-3 h).

For the molecule `O=C(O)C(F)(F)C(F)(F)C(F)(F)C(F)(F)C(F)(F)C(F)(F)C(F)(F)C(F)(F)C(F)(F)F` [Perfluorodecanoic acid], in the series with Rat [12], the concentration in brain worked out at 2840 ng/g. Also, the concentration in plasma with Rat [13] (1 h) amounted to 6890 ng/mL; in the series on Rat [13] (528 h) it was 4990 ng/mL; with Rat [13] (3360 h) it was 662 ng/mL; in the series with Rat [14] (5 min), 7130 ng/mL; in the series on Rat [14] (192 h), 3040 ng/mL.

For the molecule `O=C(O)CSCC(=O)O` [Thiodiglycolic Acid], the concentration in liver is 4910 ng/g in the series on Rat [15], 183000 ng/g in the series on Rat [16] and 160000 ng/g with Rat [17]. In addition, the concentration in heart was determined as 527 ng/g with Rat [18] and 620 ng/g with Rat [19]. The values for the concentration in plasma in the series with Rat [20] and with Rat [22] were 324 ng/mL and 9230 ng/mL, respectively. The same molecule came in with a concentration in thymus with Rat [21] of 6960 ng/g.

Take `CCC1(c2ccccc2)C(=O)NC(=O)NC1=O` [Phenobarbital]: the concentration in plasma with Rat [23] was determined as 6.8 µg/mL; in the series with Rat [24] it was 0.38 µg/mL; in the series with Rat [25] it was 1.82 µg/mL; with Rat [26], 5.83 µg/mL.

`ClCCOCOCCCl` [Bis 2-Chloroethoxy Methane]: the concentration in liver in the series with Rat [27] stood at 2070 ng/g; in the series on Rat [29], 3690 ng/g. Also, the results for the concentration in heart in the series on Rat [28], with Rat [30] and with Rat [31] were 119 ng/g, 7220 ng/g and 28.6 ng/g, respectively. The values for the concentration in thymus in the series on Rat [32], in the series on Rat [34] and with Rat [37] were 72.9 ng/g, 394 ng/g and 61.4 ng/g, respectively. Besides, the concentration in plasma came to 123 ng/mL in the series on Rat [33]; 8120 ng/mL with Rat [35] (40 min); 22 ng/mL in the series on Rat [35] (8 h); 6610 ng/mL in the series with Rat [36] (40 min); 15.5 ng/mL in the series with Rat [36] (8 h).
